Sampled rows, rich in hits. Any-hit rate of the full collection: about 0.77%.
bIAP inhibitor – blocks bovine intestinal alkaline phosphatase activity; 190,000 tested, under 10 active; inhibition, % at 20 µM; purified bovine IAP, CDP-star luminescence, 30 min;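 active means over 50% inhibition of intestinal alkaline phosphatase at 20 µM in the single-dose screen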
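Assay system: bovine IAP enzyme; medium: DEA buffer 100 mM, pH 9.8, with MgCl2 1.0 mM, ZnCl2 0.02 mM; doses: 20 µM single dose; incubation: enzyme reaction for 30 min at room temperature; detection: CDP-star luminescence signal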
hIAP activ – increases human intestinal alkaline phosphatase activity; P09923; activation factor at 10 µM; AID 2524; actives 0.16% (n = 330,000); purified human IAP, CDP-Star luminescence, 30 min; hits give high values; 1 = vehicle-only enzyme, 0 = enzyme-free background;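 active means activation factor of the enzyme at least 2-fold when tested at 20 µM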
Target sequence (P09923 whole entry, looked up): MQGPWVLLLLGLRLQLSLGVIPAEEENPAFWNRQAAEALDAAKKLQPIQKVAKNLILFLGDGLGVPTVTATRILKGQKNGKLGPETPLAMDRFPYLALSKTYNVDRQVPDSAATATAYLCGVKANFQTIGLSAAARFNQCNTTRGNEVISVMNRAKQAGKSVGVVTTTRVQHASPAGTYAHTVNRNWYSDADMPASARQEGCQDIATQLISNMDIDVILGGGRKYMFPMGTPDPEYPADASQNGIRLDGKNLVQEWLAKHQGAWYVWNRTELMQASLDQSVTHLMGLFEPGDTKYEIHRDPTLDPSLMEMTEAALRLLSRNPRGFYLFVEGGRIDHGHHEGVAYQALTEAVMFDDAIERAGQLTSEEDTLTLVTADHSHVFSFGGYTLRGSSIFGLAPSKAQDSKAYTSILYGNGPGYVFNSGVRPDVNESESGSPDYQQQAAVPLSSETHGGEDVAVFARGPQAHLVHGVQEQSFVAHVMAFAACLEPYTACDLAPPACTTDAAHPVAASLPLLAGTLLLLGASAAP
mIAP activ – increases mouse intestinal alkaline phosphatase activity; muIAP, CDP-Star luminescence, 30 min; hits give high values; 1 = vehicle-only enzyme signal, 0 = enzyme-free wells; activation factor at 10 µM; actives 0.24% (n = 330,000);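 active means activation factor of at least 2 at 20 µM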
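Assay system: mouse IAP enzyme; Reagent: CDP-Star chemiluminescent phosphatase substrate; Compound: DMSO-dissolved test compounds; Incubation: 30 min, room temperature; Technique: luminescence from enzymatic CDP-Star hydrolysis; Controls: DMSO-only wells and no-enzyme negative control.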
hIAP block – human IAP inhibition; purified IAP, CDP-Star luminescence, 30 min; inhibition, % at 10 µM; actives 0.12% (n = 330,000); AID 2544;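 active means inhibition reaching a set limit with compound at 10 µM in the primary screen, cut at about 35% in these data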
bIAP activator – intestinal alkaline phosphatase (bovine) activation; purified bovine IAP, CDP-star luminescence, 30 min; hits give high values; fold of DMSO-control signal, blank-subtracted; activation factor at 20 µM; actives 0.17% (n = 200,000);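 active means activation factor of 2 or more at 20 µM, a signal rise over negative controls twice the positive control's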
mIAP block – blocks mouse intestinal alkaline phosphatase | actives 0.2% (n = 330,000) | purified mouse IAP, CDP-Star luminescence, 30 min | inhibition, % at 10 µM;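 active means inhibition of at least 40% at 10 µM in the primary screen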
Numbers stand for hits; i = inactive; nt = no result shown.

SMILES	bIAP inhibitor	hIAP activ	mIAP activ	hIAP block	bIAP activator	mIAP block
Cc1ccc(NC(=S)NCCC(c2ccccc2)c2ccccc2)c(C)c1	i	i	4.07	i	i	i
CCN1/C(=C/C=C/c2oc3ccc4ccccc4c3[n+]2CC)Oc2ccc3ccccc3c21	i	i	i	44	i	47
COC(=O)c1cccc(NC(=O)Nc2ccc(Cl)c(Cl)c2)c1	i	i	3.04	i	i	i
C/C(N)=C(/C#N)C(=O)CSc1nnc(COc2ccccc2Cl)o1	i	i	i	i	2.1	i
Cc1ccc(S(=O)(=O)N2[C@@H](c3cccc(Cl)c3)C(C(=O)O)=CC[C@H]2c2cccc(Cl)c2)cc1	nt	i	i	i	nt	42
CCCCCCCCCCCCCCCCn1cc[n+](CC(C)=O)c1	i	nt	nt	nt	5.2	nt
O=C(CCCN1C(=O)/C(=C/c2cccs2)SC1=S)Nc1ccc(O)c(C(=O)O)c1	i	nt	nt	nt	i	nt
Cc1c(CCOC(=O)C23CC4CC(CC(C)(C4)C2)C3)sc[n+]1CC(=O)c1ccccc1	i	i	i	i	i	43
Cc1noc(C)c1S(=O)(=O)N(C)C[C@H]1Oc2ccc(NC(=O)NC3CCCCC3)cc2C(=O)N([C@H](C)CO)C[C@@H]1C	nt	i	2.6	i	nt	i
COc1ccc(CNC(=O)CCC(=O)Nc2nnc(C(F)(F)F)s2)cc1	nt	i	i	i	nt	i
CCOc1ccc(NC(=O)CN(C)C(=O)Cc2n[nH]c(=O)c3ccccc23)cc1OCC	nt	i	i	i	nt	i
O=C1c2c(O)cc(O)cc2O[C@H](c2ccc(O)cc2)[C@H]1O	nt	i	i	i	nt	i
CC(C)(C)n1nc2c(c1NC(=O)c1ccc(Br)o1)CS(=O)C2 (centres undefined)	i	i	i	i	2.6	i
COc1cc(CNCc2ccccn2)ccc1OCc1ccc(Cl)cc1Cl	i	i	i	i	2.7	i
Cc1ccccc1Nc1nccc(N(C)C)c1C#N	i	i	i	i	i	i
Cc1cc(C)nc(Nc2n[nH]c(COc3ccccc3)n2)n1	i	i	i	i	i	i
COc1ccc(CNC(=O)Nc2cccc3ccccc23)cc1	i	i	2.1	i	i	i
C[C@@H]1CN([C@@H](C)CO)C(=O)c2cc(NC(=O)Nc3ccc4c(c3)OCO4)ccc2O[C@H]1CN(C)S(=O)(=O)c1ccc(F)cc1	nt	i	2.4	i	nt	i
Cn1c(CC(=O)NNC(=O)c2ccccc2[N+](=O)[O-])nc2ccccc21	nt	i	i	i	nt	i
COc1ccc(S(=O)(=O)N(C)C[C@H]2Oc3ccc(NC(=O)Cc4ccccc4)cc3C(=O)N([C@H](C)CO)C[C@@H]2C)cc1	nt	i	i	i	nt	i
O=C(COc1ccc(Cl)cc1)NCCNC(=O)c1cnccn1	nt	i	i	i	nt	i
CC(C)c1ccc(NC(=O)CSc2nc3ccccc3nc2N2CCCC2)cc1	nt	i	i	i	nt	i
O=C(Nc1cc(Cl)cc(Cl)c1)C1CCC(=O)N1Cc1ccccc1Cl (centres undefined)	i	i	2	i	i	i
COC(=O)c1cc(NC(=O)Nc2ccccc2)ccc1Cl	i	i	2.5	i	i	i
O=C(COc1ccc(Cl)cc1Br)NC(=O)NCc1ccccc1	i	i	i	i	6.5	i
SMILES	bIAP inhibitor	hIAP activ	mIAP activ	hIAP block	bIAP activator	mIAP block
O=C(O)c1cc(S(=O)(=O)N(Cc2ccccc2)c2ccc(Cl)cc2)ccc1Cl	nt	i	i	i	nt	i
CCOC(=O)C1Nc2ccc(OC(F)(F)F)cc2C2C=CCC12 (centres undefined)	nt	i	i	i	nt	i
COc1ccc(OC)c(NC(=S)NCCC(c2ccccc2)c2ccccc2)c1	nt	i	2.59	i	nt	i
COc1ccccc1/C=C/C=N/n1c(-c2ccco2)n[nH]c1=S	nt	i	i	i	nt	i
O=C1CCC/C(=N/NC(=O)c2sc3ccccc3c2Cl)C1	nt	2.8	i	i	nt	i
CCOC(=O)c1ccc(NC(=O)NC2CCN(CC(=O)NCc3ccc4c(c3)OCO4)CC2)cc1	i	i	2.3	i	i	i
COc1ccc(NS(=O)(=O)c2ccc3oc(SC(C)C(N)=O)nc3c2)cc1 (centres undefined)	nt	i	i	i	nt	i
C#CCOCCOCCOCCNc1nc(N2CCN(C(=O)C(Cc3cc4ccccc4[nH]3)n3cc(C(N)C(C)CC)nn3)CC2)nc(N2CCN(C(=O)C(Cc3cc4ccccc4[nH]3)n3cc(C(N)C(C)CC)nn3)CC2)n1 (centres undefined)	i	i	i	i	3.9	i
O=C(Nc1n[nH]c(C2CCCCC2)n1)C1CCCCC1	i	i	2.3	i	8.1	i
CCOC(=O)C1=C(N)n2c(s/c(=C/c3ccco3)c2=O)=C(C(=O)OC)C1c1ccco1 (centres undefined)	i	nt	nt	nt	i	nt
C[C@H](CO)N1C[C@H](C)[C@@H](CN(C)S(=O)(=O)c2ccc(F)cc2)Oc2ccc(NC(=O)Nc3ccccc3)cc2C1=O	nt	i	2.4	i	nt	i
CC(CC(=O)Nc1cc(S(=O)(=O)N2CCOCC2)ccc1OCC(F)(F)F)c1ccccc1 (centres undefined)	nt	i	i	i	nt	i
CC1CCN(CCc2nc3cc(NC(=O)NC4CCCCC4)ccc3n2C)CC1	i	i	i	i	2.5	i
CCCSc1nnc(NC(=O)CSc2sc3c(O)cc(=O)[nH]c3c2C#N)s1	nt	i	i	i	nt	i
Cc1cc2nc(CCN(C(=S)NCC(C)C)C3CCCC3)[nH]c2cc1C	i	i	2.1	i	i	i
C[C@H](CO)N1C[C@H](C)[C@@H](CN(C)S(=O)(=O)c2ccc(F)cc2)Oc2ccc(NC(=O)Nc3ccc4c(c3)OCO4)cc2C1=O	nt	i	2.5	i	nt	i
COC(=O)[C@H](CC(C)C)NC(=O)Nc1ccc(S(N)(=O)=O)cc1	nt	i	i	i	nt	i
Cc1ccc(C(=O)CSc2nc(C)cc(=O)[nH]2)cc1	i	i	i	i	i	i
O=C(Nc1ccc(F)cc1)Nc1cnccn1	nt	i	i	i	nt	i
Cc1cc(C)cc(NC(=S)NC2CC3CCCC(C2)N3C2CC2)c1 (centres undefined)	i	i	2.31	i	i	i
Cc1ccccc1-c1ccc(C(=O)Nc2cccc(F)c2)o1	i	i	i	i	3.5	i
CCOc1ccccc1C(=O)NC1CC2CCCC(C1)N2Cc1nnnn1Cc1ccco1 (centres undefined)	i	i	i	i	i	i
c1ccc(COc2ccc3nocc3c2)cc1	nt	i	i	i	nt	i
S=C(Nc1ccc(Cl)cc1)NC1CC2CCCC(C1)N2C1CC1 (centres undefined)	i	i	2.64	i	i	i
C[C@@H](C(=O)Nc1ccc2ccccc2c1)[C@@H]1C[C@@]1(C)[C@@H](NC(=O)c1ccccc1)c1ccccc1	i	i	2.3	i	i	i
N#Cc1cc2c(nc1SCc1cccc(Cl)c1)CCCCC2	i	i	i	i	i	41
Cc1cc(C)nc(N2CCCC(C(=O)Nc3nc4ccc(S(C)(=O)=O)cc4s3)C2)n1 (centres undefined)	i	i	i	i	5.3	i
NS(=O)(=O)c1cc2c(cc1Cl)NC(c1ccccc1OCC(=O)O)NS2(=O)=O (centres undefined)	nt	i	i	i	nt	i

Compound activity as filed in PubChem.
